Data set [1] has as its system Mus musculus. In words: Toxicity in BALB/c mouse assessed as mortality at 120 umol/kg, po administered daily once for 12 days measured on day 8. As to conditions: in vivo, 288 h. The class given is organism-based. In outline:
(§1)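 Male BALB/c mice aged 6-8 weeks, n = 6 per group, received 120 μmol/kg by gavage once daily for 12 days in 10% ethanol, with 10% ethanol alone as the control. Survival was followed over time, and mice were weighed at day 12 and then sacrificed. Small intestine was paraffin-embedded, cut into 5 μm sections, H&E-stained and examined by light microscopy. Student's t test was used.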

For data set [2], the system named is Mus musculus. Kind of data set: Toxicity in BALB/c mouse assessed as mortality at 120 umol/kg, po administered daily once for 12 days. As to conditions: in vivo, 288 h. The class given is organism-based. The procedure, abridged:
as §1

Data set [3] deals with Mus musculus. In words: Toxicity in BALB/c mouse assessed as induction of small intestine damage at 120 umol/kg, po administered daily once for 12 days. It counts as organism-based. The note with it: in vivo, 288 h. In outline:
as §1

The next data set concerns MDA-MB-435. Kind of data set: Cytotoxicity against human MDA-MB-435 cells after 72 hrs by MTT assay. The class given is functional, cell-based. The procedure, abridged:
(§2)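 Compounds dissolved in DMSO; cells seeded at 5 × 10^3 per well and treated after adherence with a range of concentrations for 72 h, with DMSO as negative control. MTT was added for 4 h at 37 °C in the dark, formazan dissolved in DMSO, and absorbance read. IC50 (μM) was calculated as the mean of three independent experiments.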
(Formazan colour is commonly taken as a measure of viable cells.)

A further data set deals with MCF7. In words: Cytotoxicity against human MCF7 cells after 72 hrs by MTT assay. The class given is functional, cell-based. In outline: as §2
The subject of a further data set is SW-620. In words: Cytotoxicity against human SW620 cells after 72 hrs by MTT assay. It counts as functional, cell-based. The procedure, abridged: as §2
In the next data set the test system is HCT-116. In words: Cytotoxicity against human HCT116 cells after 72 hrs by MTT assay. The class given is functional, cell-based. The procedure, abridged: as §2
The test system of the next data set is B16-F10. Kind of data set: Cytotoxicity against mouse B16F10 cells after 72 hrs by MTT assay. The class given is functional, cell-based. In outline:
as §2

The test system of a further data set is PC-3. In words: Cytotoxicity against human PC3 cells after 72 hrs by MTT assay. It counts as functional, cell-based. The procedure, abridged: as §2
In another data set the test system is 4T1. Kind of data set: Cytotoxicity against mouse 4T1 cells after 72 hrs by MTT assay. The class given is functional, cell-based. The procedure, abridged:
as §2

The test system of another data set is CT26. Kind of data set: Cytotoxicity against mouse CT26 cells after 72 hrs by MTT assay. It counts as functional, cell-based. The procedure, abridged:
as §2

Data set [4] in a line: Solubility of the compound in 100 gram of water. The class given is physicochemical. As to conditions: buffer. In outline: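 Water solubility was measured at 37 °C as the mass of compound dissolving in 100 g of H2O.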
The test system of the next data set is MCF-7 (Homo sapiens). Kind of data set: Cytotoxicity against human MCF-7 cells after 72 hrs by MTT assay. The note with it: MCF-7, 72 h.
The next data set has as its system A549. In words: Cytotoxicity against human A549 cells after 72 hrs by MTT assay. It counts as functional, cell-based. As to conditions: A549, 72 h. The procedure, abridged: as §2

Values joined by “and” are separate entries in the source; they are usually repeats but may differ in a detail not shown here. Identical values can stand only once. Bounds are passed on as bounds.

For `Cc1cc2c(C(C)C)c(O)c(O)c(C=O)c2c(O)c1-c1c(C)cc2c(C(C)C)c(O)c(O)c(C=O)c2c1O` [GOSSYPOL], the Activity entry in the data set with Mus musculus [1] is on record as “Toxic”; with Mus musculus [2], “Non-toxic”; in the data set with Mus musculus [3], “Toxic”. Further, the IC50 (as a rule, the concentration that gives 50% inhibition) with MDA-MB-435 (mda-mb-435) was 11.8 µM and 33.2 µM; in the data set with MCF7 (Homo sapiens, MCF7, 72 h), 12.6 µM; with MCF7 (mcf7) it was 21.6 µM; in the data set on SW-620 (sw-620), 17.2 µM; in the data set with HCT-116 (hct-116) it was 3.33 µM and 22 µM; in the data set with B16-F10 (b16-f10), 5.54 µM and 18 µM. Moreover, the IC50 with PC-3 (pc-3) is 9.14 µM and 22.4 µM; with 4T1 (4t1), 21.5 µM; in the data set on 4T1 (Mus musculus, 4T1, 72 h), 18.8 µM; in the data set with CT26 (ct26) it was 2.21 µM and 13.6 µM; in the data set on MCF-7 (Homo sapiens) it was 12.6 µM. The solubility in data set [4] is on record as less than 0.001 g.
`CC/C(C)=C(\NCc1c(O)c(O)c(C(C)C)c2cc(C)c(-c3c(C)cc4c(C(C)C)c(O)c(O)c(CN/C(C(=O)O)=C(/C)CC)c4c3O)c(O)c12)C(=O)O`: the IC50 with A549 is 13.2 µM; with MDA-MB-435 (Homo sapiens, MDA-MB-435, 72 h), greater than 40 µM; in the data set on MCF7 (Homo sapiens, MCF7, 72 h), 25.8 µM; in the data set with SW-620 (Homo sapiens, SW-620, 72 h), 11.8 µM; with HCT-116 (Homo sapiens, HCT-116, 72 h), 23.4 µM; with B16-F10 (Mus musculus, B16-F10, 72 h) it was 20.1 µM. Further, the IC50 in the data set on PC-3 (Homo sapiens, PC-3, 72 h) was greater than 40 µM; in the data set with 4T1 (Mus musculus, 4T1, 72 h), greater than 40 µM; with CT26 (Mus musculus, CT26, 72 h), 11.9 µM.
On to `Cc1cc2c(C(C)C)c(O)c(O)c(/C=N/[C@@H](Cc3ccccc3)C(=O)O)c2c(O)c1-c1c(C)cc2c(C(C)C)c(O)c(O)c(/C=N/[C@@H](Cc3ccccc3)C(=O)O)c2c1O`, for which the IC50 in the data set on A549 was 5.38 µM; in the data set with MDA-MB-435 (Homo sapiens, MDA-MB-435, 72 h), greater than 40 µM; in the data set with MCF7 (Homo sapiens, MCF7, 72 h), greater than 40 µM; in the data set on HCT-116 (Homo sapiens, HCT-116, 72 h), greater than 40 µM; with B16-F10 (Mus musculus, B16-F10, 72 h), 22.4 µM; in the data set on PC-3 (Homo sapiens, PC-3, 72 h), 28.4 µM. Besides, the IC50 in the data set on 4T1 (Mus musculus, 4T1, 72 h) is greater than 40 µM; in the data set with CT26 (Mus musculus, CT26, 72 h) it was 7.36 µM; in the data set with MCF-7 (Homo sapiens) it was greater than 40 µM.
Take `Cc1cc2c(C(C)C)c(O)c(O)c(/C=N/C3C(=O)N4[C@@H]3SC(C)(C)[C@@H]4C(=O)O)c2c(O)c1-c1c(C)cc2c(C(C)C)c(O)c(O)c(/C=N/C3C(=O)N4[C@@H]3SC(C)(C)[C@@H]4C(=O)O)c2c1O` (single isomer, unassigned): the IC50 was greater than 40 µM in the data set on A549; greater than 40 µM in the data set on MDA-MB-435 (Homo sapiens, MDA-MB-435, 72 h); greater than 40 µM in the data set with MCF7 (Homo sapiens, MCF7, 72 h); greater than 40 µM with HCT-116 (Homo sapiens, HCT-116, 72 h); greater than 40 µM in the data set on B16-F10 (Mus musculus, B16-F10, 72 h); greater than 40 µM with PC-3 (Homo sapiens, PC-3, 72 h). Also, the IC50 in the data set on 4T1 (Mus musculus, 4T1, 72 h) was greater than 40 µM; in the data set with CT26 (Mus musculus, CT26, 72 h) it was greater than 40 µM; in the data set on MCF-7 (Homo sapiens), greater than 40 µM.

These data come from ChEMBL document CHEMBL1212914, “A novel water-soluble gossypol derivative increases chemotherapeutic sensitivity and promotes growth inhibition in colon cancer” (J Med Chem, 2010).
